Experiment [1] concerns the target T1, Geranylgeranyl pyrophosphate synthase (Homo sapiens) (UniProt O95749).
T1 sequence (whole entry): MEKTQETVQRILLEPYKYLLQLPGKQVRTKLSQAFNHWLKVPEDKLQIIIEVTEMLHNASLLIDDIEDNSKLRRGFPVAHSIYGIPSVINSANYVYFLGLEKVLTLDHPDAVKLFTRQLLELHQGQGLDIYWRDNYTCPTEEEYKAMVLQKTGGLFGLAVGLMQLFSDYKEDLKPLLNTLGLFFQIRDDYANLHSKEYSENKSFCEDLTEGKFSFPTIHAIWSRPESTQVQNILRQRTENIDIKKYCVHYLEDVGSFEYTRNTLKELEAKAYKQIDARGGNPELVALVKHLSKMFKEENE
In words: Inhibition of GGDPS (unknown origin) using uRAP1a as substrate in RPMI-8226 cells assessed as disruption of geranylgeranylation by measuring unmodified Rap1a at 0.5 uM incubated for 48 hrs by immunoblot analysis. In kind it is cell-based. A digest of the protocol:
(§1)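 RPMI-8226 myeloma cells exposed 48 h to varying test concentrations, with lovastatin (10 μM) as positive control. Lysates were immunoblotted with an antibody that recognises only unprenylated Rap1a, with β-tubulin as loading control. Gels are representative of three independent studies.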
In general terms: Immunoblotting shows a protein as a band on a membrane.

Experiment [2] addresses T1, Geranylgeranyl pyrophosphate synthase (Homo sapiens). In words: Inhibition of GGDPS (unknown origin) using uRAP1a as substrate in RPMI-8226 cells by measuring lowest effective concentration by measuring unmodified Rap1a by immunoblot based ELISA analysis. The experiment is classed as cell-based. A digest of the protocol:
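Lowest effective concentration in RPMI-8226 cells after 48 h exposure. It is defined as the lowest level giving both a visible unprenylated Rap1a band on immunoblot (β-tubulin loading control) and a statistically significant rise (p<0.05, t-test vs untreated cells) in intracellular lambda light chain by ELISA. Based on n=3 independent experiments.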

Experiment [3] addresses T2, Geranylgeranyl pyrophosphate synthase (Homo sapiens, UniProt O95749).
T2 sequence (O95749 whole entry): T1 sequence (whole entry)
In words: Inhibition of GGDPS (unknown origin) using recombinant enzyme by enzyme assay.

Experiment [4] has as its target T1, Geranylgeranyl pyrophosphate synthase (Homo sapiens). In words: Inhibition of GGDPS (unknown origin) using uRAP1a as substrate in RPMI-8226 cells assessed as disruption of geranylgeranylation by measuring unmodified Rap1a at […] incubated for 48 hrs by immunoblot analysis. The experiment is classed as cell-based. Conditions: dose 0.25 µM.
Experiment [5] has the same target. In words: Inhibition of GGDPS (unknown origin) using uRAP1a as substrate in RPMI-8226 cells assessed as disruption of geranylgeranylation by measuring unmodified Rap1a at 10 uM incubated for 48 hrs by immunoblot analysis. In kind it is cell-based. Summed up:
as §1

We go through six compounds from ChEMBL document CHEMBL5579803, “α-Amino bisphosphonate triazoles serve as GGDPS inhibitors” (Bioorg Med Chem Lett, 2024).

Activity calls are given as the source filed them.

Consider `CC(C)=CCCC(C)=CCn1cc(CC(N)(P(=O)(O)O)P(=O)(O)O)nn1`, for which the inhibition entry in experiment [1] was “Active”. In experiment [2], this compound displayed an MEC of 0.5 µM. Moreover, in experiment [3], the 50% inhibitory concentration (IC50) worked out at 3760 nM.
Turning to `CC(C)=CCC/C(C)=C\CCn1cc(CC(N)(P(=O)(O)O)P(=O)(O)O)nn1`, the MEC in experiment [2] was 0.25 µM. The IC50 in experiment [3] was 49.4 nM.
`CC(C)=CCC/C(C)=C\Cn1cc(CC(N)(P(=O)(O)O)P(=O)(O)O)nn1`: the MEC in experiment [2] came out at 0.25 µM. Further, in experiment [3], the IC50 worked out at 270 nM. The inhibition result in experiment [4] is “Active”.
The compound `CC(C)=CCC/C(C)=C/CCn1cc(CC(N)(P(=O)(O)O)P(=O)(O)O)nn1` registered an MEC in experiment [2] of 1 µM. The IC50 in experiment [3] stood at 52.1 nM.
With `CC(C)=CCC/C(C)=C/CCn1cc(CC(P(=O)(O)O)P(=O)(O)O)nn1`, the MEC in experiment [2] was found to be 0.03 µM.
With `CC(C)=CCC/C(C)=C/Cn1cc(CC(N)(P(=O)(O)O)P(=O)(O)O)nn1`, the inhibition entry in experiment [5] is “inactive”. In addition, the IC50 in experiment [3] was > 100000 nM.

A word on the IC50: it is the midpoint of a concentration-inhibition curve.
